By IC50 is commonly meant the concentration needed to halve the response being measured. Low values mean higher potency, high ones lower potency.

Each structure is given as a SMILES string. The source made the active and inactive calls. The rule behind the calls is not given here.

The subject of assay [1] is U-937. In words: Induction of p21 expression in human U937 cells at 5 uM after 24 hrs. Format: functional, cell-based. In outline: (§1)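 U937 cells exposed at 5 µM for 24 h; induction of p21WAF1/CIP1 assessed alongside histone H3 and α-tubulin acetylation.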
Assay [2] relates to U-937. The assay can be described thus: Induction of granulocytic differentiation in human U937 cells assessed as CD11c expression at 5 uM after 30 hrs. It counts as functional. In outline: (§2)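 U937 cells stimulated 30 h at 5 µM; granulocytic differentiation measured as CD11c expression, reported as percent CD11c-positive/PI-negative cells; SAHA and MS-275 at 5 µM as references.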

Assay [3] deals with U-937. In words: Induction of alpha tubulin hyperacetylation in human U937 cells. Format: functional, cell-based. The procedure, abridged: (§3)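 U937 cells exposed at 5 µM for 24 h; acetylation of histone H3 and α-tubulin assessed as markers of class I HDAC and HDAC6 inhibition, respectively.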
The test system of assay [4] is U-937. The assay can be described thus: Induction of histone H4 hyperacetylation in human U937 cells. Format: functional, cell-based.
Assay [5] relates to U-937. The assay can be described thus: Induction of p21 expression in human U937 cells. It counts as functional, cell-based. In outline: as §1
Assay [6] deals with U-937. The assay can be described thus: Induction of apoptosis in human U937 cells at 5 uM after 30 hrs. Format: functional. The procedure, abridged:
(§4)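 U937 cells exposed at 5 µM for 30 h; apoptosis quantified by Annexin V/propidium iodide double staining, expressed as percent apoptotic cells; SAHA and MS-275 at 5 µM as references.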

In assay [7] the test system is U-937. In words: Induction of apoptosis in human U937 cells. Format: functional, cell-based. The procedure, abridged:
as §4

The test system of assay [8] is U-937. The assay can be described thus: Induction of granulocytic differentiation in human U937 cells. It counts as functional, cell-based. In outline:
as §2

In assay [9] the test system is U-937. In words: Induction of alpha tubulin hyperacetylation in human U937 cells at 5 uM. It counts as functional, cell-based. The procedure, abridged: as §3
The test system of assay [10] is U-937. The assay can be described thus: Induction of histone H4 hyperacetylation in human U937 cells at 5 uM. Format: functional, cell-based.
Assay [11] relates to U-937. In words: Induction of histone H3 hyperacetylation in human U937 cells at 5 uM. It counts as functional, cell-based. The procedure, abridged: as §3
The target in another assay is Histone deacetylase 4 (Homo sapiens, UniProt P56524). In words: Inhibition of human HDAC4 in U937 cells by immunoprecipitation assay. Format: cell-based, U-937.
The next assay has as its target Histone deacetylase 1 (Homo sapiens, UniProt Q13547). The assay can be described thus: Inhibition of human HDAC1 in U937 cells by immunoprecipitation assay. Format: cell-based, U-937.
Assay [12] has as its system U-937. In words: Cell cycle arrest in human U937 cells assessed as accumulation at G2 phase at 5 uM after 30 hrs. It counts as functional, cell-based. The procedure, abridged: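 U937 human leukemia cells exposed to compound at 5 µM for 30 h; cell-cycle distribution analysed, arrest read as accumulation in S or G2 phase; SAHA and MS-275 at 5 µM as reference drugs.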

Histone deacetylase 4, sequence (P56524 whole entry): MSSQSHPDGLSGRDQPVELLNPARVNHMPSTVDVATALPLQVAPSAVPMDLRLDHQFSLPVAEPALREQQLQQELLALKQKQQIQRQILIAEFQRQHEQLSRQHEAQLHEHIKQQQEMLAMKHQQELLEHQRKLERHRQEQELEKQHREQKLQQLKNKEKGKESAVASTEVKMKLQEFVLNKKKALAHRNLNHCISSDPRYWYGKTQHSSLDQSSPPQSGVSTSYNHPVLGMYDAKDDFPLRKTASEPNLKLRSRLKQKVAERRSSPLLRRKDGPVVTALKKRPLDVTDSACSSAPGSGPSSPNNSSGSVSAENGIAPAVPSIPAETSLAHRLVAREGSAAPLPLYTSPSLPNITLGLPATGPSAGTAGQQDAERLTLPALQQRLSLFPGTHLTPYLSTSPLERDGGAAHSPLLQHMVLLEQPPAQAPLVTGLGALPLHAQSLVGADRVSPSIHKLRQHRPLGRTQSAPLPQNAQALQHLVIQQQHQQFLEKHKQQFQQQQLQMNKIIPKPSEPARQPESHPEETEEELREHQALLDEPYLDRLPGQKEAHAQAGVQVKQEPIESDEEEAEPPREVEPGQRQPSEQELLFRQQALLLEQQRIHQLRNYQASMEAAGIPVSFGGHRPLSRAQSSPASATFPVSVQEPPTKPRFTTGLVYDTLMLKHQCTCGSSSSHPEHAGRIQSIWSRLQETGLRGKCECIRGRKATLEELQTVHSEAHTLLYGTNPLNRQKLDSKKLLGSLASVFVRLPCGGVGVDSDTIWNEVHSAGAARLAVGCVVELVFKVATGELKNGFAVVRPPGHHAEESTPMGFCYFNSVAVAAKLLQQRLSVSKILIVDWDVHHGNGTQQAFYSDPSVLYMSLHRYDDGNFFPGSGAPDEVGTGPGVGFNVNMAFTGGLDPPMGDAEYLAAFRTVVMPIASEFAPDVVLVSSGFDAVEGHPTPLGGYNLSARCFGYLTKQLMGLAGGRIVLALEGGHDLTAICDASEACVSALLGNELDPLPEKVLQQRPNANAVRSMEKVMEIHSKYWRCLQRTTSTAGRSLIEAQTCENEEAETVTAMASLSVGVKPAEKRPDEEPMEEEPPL
Histone deacetylase 1, sequence (Q13547 whole entry): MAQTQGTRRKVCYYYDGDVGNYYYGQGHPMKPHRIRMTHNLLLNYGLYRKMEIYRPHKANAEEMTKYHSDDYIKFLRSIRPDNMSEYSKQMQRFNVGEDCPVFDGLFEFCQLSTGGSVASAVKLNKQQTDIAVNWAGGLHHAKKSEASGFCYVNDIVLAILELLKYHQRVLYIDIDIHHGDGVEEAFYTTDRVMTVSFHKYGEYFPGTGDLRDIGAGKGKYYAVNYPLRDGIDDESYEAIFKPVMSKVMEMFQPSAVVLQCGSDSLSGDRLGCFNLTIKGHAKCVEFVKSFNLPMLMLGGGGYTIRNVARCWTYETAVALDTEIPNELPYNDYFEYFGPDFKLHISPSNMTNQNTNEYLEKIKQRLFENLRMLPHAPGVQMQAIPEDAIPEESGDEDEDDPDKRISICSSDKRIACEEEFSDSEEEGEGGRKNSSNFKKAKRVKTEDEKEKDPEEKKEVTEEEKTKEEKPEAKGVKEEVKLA

On to `Nc1ccccc1NC(=O)CCCCCc1nc(-c2ccc(-c3ccccc3)cc2)cc(=O)[nH]1`, for which, in the assay on U-937 [1], the result was Active. In the assay with U-937 [2], the Activity amounted to 45.9%.

As for `O=C(CCCCCCC(=O)Nc1ccccc1)NO` [VORINOSTAT], the result with U-937 [3], with U-937 [4], with U-937 [5], with U-937 [7] and in the assay on U-937 [8] was Active. In addition, the Activity in the assay with U-937 [6] was found to be 16.8%; in the assay with U-937 [2] it was 21.5%.

For the molecule `Nc1ccccc1NC(=O)CCCCCC(=O)Nc1ccccc1`, the outcome with U-937 [9] was inactive. Besides, the result in the assay on U-937 [10] and in the assay with U-937 [11] was Active. In the assay on U-937 [2], the Activity was found to be 18.3%.

As to `Nc1cccc2cccc(NC(=O)CCCCCc3nc(-c4ccc(-c5ccccc5)cc4)cc(=O)[nH]3)c12`, in the assay with U-937 [2], the Activity amounted to 67.6%.

Regarding `Nc1ccccc1NC(=O)CCCCSc1nc(-c2ccccc2)cc(=O)[nH]1`, the result with U-937 [1] was Active.

Consider `Nc1ccccc1NC(=O)CCCCCc1nc(-c2ccccc2)cc(=O)[nH]1`, for which, in the assay with U-937 [6], the Activity turned out to be 4.8%. Besides, the result with U-937 [1] was Active.

On to `Nc1cccc2cccc(NC(=O)CCCCSc3nc(-c4ccccc4)cc(=O)[nH]3)c12`, for which, in the assay with U-937 [1], the outcome was Active. Also, in the assay with U-937 [2], the Activity came to 30.3%.

Take `O=C(CCCCCC(=O)Nc1ccccc1O)Nc1ccccc1`: in the assay on U-937 [2], the Activity worked out at 36.6%.

On to `Nc1ccccc1NC(=O)c1ccc(CNC(=O)OCc2cccnc2)cc1` [ENTINOSTAT], for which the outcome in the assay on U-937 [3] and in the assay with U-937 [7] was inactive. Moreover, the result with U-937 [4] and in the assay with U-937 [8] was Active. Besides, the Activity with U-937 [6] was found to be 3.5%; with U-937 [2], 30.8%.

As for `Nc1ccccc1NC(=O)c1ccc(CSc2nc(-c3ccccc3)cc(=O)[nH]2)cc1`, the IC50 against Histone deacetylase 4 stood at 125 µM; on Histone deacetylase 1, 0.2 µM. For the same molecule, the outcome in the assay on U-937 [1] and with U-937 [12] was Active. Further, the Activity in the assay on U-937 [2] amounted to 47.6%.

(Values after ChEMBL document CHEMBL1144847, “Novel uracil-based 2-aminoanilide and 2-aminoanilide-like derivatives: histone deacetylase inhibition and in-cell activities” (Bioorg Med Chem Lett, 2008).)
